Compound activity as filed in PubChem.
Most compounds without a hit are left out; they make up all but 2% or so of the library.
VLA-4 inh: inhibition in a human VLA-4 binding assay; VLA-4 expressing cells, ligand binding flow cytometry; P13612; inhibition, % (about 7 µM as worked out from the volumes in the protocol); AID 2557; 330,000 tested, 0.2% active; in the data active means inhibition above about 50%
DAGLB inhibitor: diacylglycerol lipase beta (human) inhibition | inhibition, % at 5.17 µM | HEK293T DAGLB membrane lysate, EnzChek fluorogenic substrate | Q8NCG7 | 340,000 tested, 0.059% active; in the data active means inhibition above about 34%
Target sequence (Q8NCG7 whole entry, looked up): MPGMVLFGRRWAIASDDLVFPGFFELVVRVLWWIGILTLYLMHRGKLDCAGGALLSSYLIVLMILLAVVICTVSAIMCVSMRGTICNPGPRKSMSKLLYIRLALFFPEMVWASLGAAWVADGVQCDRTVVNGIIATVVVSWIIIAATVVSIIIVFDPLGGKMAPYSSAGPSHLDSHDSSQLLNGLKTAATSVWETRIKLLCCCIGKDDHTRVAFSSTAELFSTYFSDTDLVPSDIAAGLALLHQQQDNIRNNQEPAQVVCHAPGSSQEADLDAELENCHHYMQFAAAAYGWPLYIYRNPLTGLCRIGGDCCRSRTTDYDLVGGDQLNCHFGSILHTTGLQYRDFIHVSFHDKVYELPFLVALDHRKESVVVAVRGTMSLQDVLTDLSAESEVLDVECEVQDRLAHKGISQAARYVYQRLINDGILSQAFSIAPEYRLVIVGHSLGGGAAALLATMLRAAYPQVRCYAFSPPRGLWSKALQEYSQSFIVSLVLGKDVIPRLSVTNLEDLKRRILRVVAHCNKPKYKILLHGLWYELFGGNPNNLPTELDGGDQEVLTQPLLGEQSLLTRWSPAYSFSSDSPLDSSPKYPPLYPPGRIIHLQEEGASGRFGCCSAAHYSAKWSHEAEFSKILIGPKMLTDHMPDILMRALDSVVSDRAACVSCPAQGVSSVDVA
MT1-MMP act inh: inhibitors of human MT1-MMP activation. GFP/RFP ratio change, % at 20 µM. HT1080 RFP-PRO-GFP cells, GFP/RFP ratio fluorescence, overnight; percent of plate control window, DMSO zero. 360,000 tested, 0.061% active. P50281. AID 651647;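 active means GFP/RFP ratio change of at least 30% with cell ATP level not reduced by more than half and red fluorescence within 50% of control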
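Assay system: HT1080 RFP-PRO-GFP cells. Benchmarks: DMSO vehicle wells and RFP-L50D-GFP reporter cell wells. Times: overnight cell settling, then overnight compound exposure, 37 °C, 5% CO2. Compound: 20 µM single dose, 1% DMSO. Read-out basis: GFP/RFP fluorescence ratio.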
Granule exo inh: blocks lytic granule exocytosis | AID 651702 | inhibition, % at 10 µM | 360,000 tested, 0.66% active | TALL-104 LAMP-1 surface exposure, flow cytometry; cells stimulated with thapsigargin and PMA;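 active means inhibition above about 55%, limit read from the data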
FGF22 binding: shifts melting point of recombinant human FGF22. Q9HCT0. recombinant FGF22 thermal shift, SYPRO orange fluorescence; percent of sucrose octasulfate shift, DMSO zero. activity (Tm shift, normalised), % at 9.99 µM. 340,000 tested, 1.5% active;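 active means mean Tm shift, scaled 0 neutral to 100 positive control, at about 1.3% or above, every replicate too, limit read from the data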
ABCB6 inh MLPCN: human ABCB6 transporter inhibition. Q9NP58. K562-ABCB6 porphyrin accumulation, flow cytometry, 1 h; active compounds read low. fluorescence ratio to DMSO, % at 10 µM. 360,000 tested, 0.19% active. AID 602162;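 active means fluorescence ratio to DMSO below 75%, the collection mean minus 3 SD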;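 further: signal is porphyrin accumulated inside mitochondria; lower ratio means ABCB6 inhibition with less porphyrin fluorescence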
MT1-MMP act val: MT1-MMP (human) activation inhibition, single-concentration validation. shares compounds with MT1-MMP act inh. HT1080 RFP-PRO-GFP cells, GFP and RFP fluorescence ratio, overnight. inhibition, % at 20 µM. 200 tested, 10% active;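 active means inhibition of at least 50% in the primary cell screen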
A number is an active result; 0 = inactive; - = not tested or not shown.

SMILES	VLA-4 inh	DAGLB inhibitor	MT1-MMP act inh	Granule exo inh	FGF22 binding	ABCB6 inh MLPCN	MT1-MMP act val
C/C(=C/c1oc2ccc(O)cc2c1[N+](=O)[O-])N(C)C	0	0	42.8	0	-	0	0
O=C(O)c1ccccc1C(=O)Nc1ccc(Nc2ccccc2)cc1	-	0	32.6	0	0	0	0
CN1/C(=C\C(=O)C(F)F)C(C)(C)c2ccccc21	0	0	0	0	-	0	-
Cc1cc2cc(CNC(=S)Nc3ccc(OC(F)F)cc3)ccc2n1C	0	0	46.7	0	0	0	0
CC(C)NC(=O)N(C)C[C@@H]1Oc2ccc(NC(=O)Nc3ccccc3)cc2CC(=O)N([C@H](C)CO)C[C@@H]1C	-	-	-	-	0	-	-
COc1cccc(C2=Nc3cccc4cccc(c34)N2)c1	0	0	36.5	0	0	0	0
COc1ccc2sc(/C=C/c3ccccc3O)[n+](C)c2c1	-	-	33.7	0	-	0	0
C[C@@H]1CN([C@@H](C)CO)C(=O)c2cccc(NS(=O)(=O)c3ccc(F)cc3)c2O[C@H]1CN(C)S(=O)(=O)c1cn(C)cn1	-	-	-	-	0	-	-
CN(C)c1ccc(Cc2cc3c(O)ccc(O)c3cc(Cc3ccc(N(C)C)cc3)c2=O)cc1	-	0	32.6	103.6	0	0	0
C/C=C/c1ccc([C@@H]2[C@H](CO)N(Cc3cccc(F)c3)C23CN(C(=O)CC)C3)cc1	-	-	-	-	0	-	-
COc1ccc(S(=O)(=O)Nc2ccc3c(c2)CC(=O)N([C@H](C)CO)C[C@@H](C)[C@@H](CN(C)Cc2ccc(Cl)c(Cl)c2)O3)cc1	-	-	-	-	0	-	-
O=C(O)c1cccc(N2C(=O)CSC2=S)c1	0	0	36.0	0	0	0	0
CCOC(=O)c1c2c3c(c(Cl)ccc3[nH]c1=O)C(=O)c1ccccc1-2	-	-	44.2	91.6	0	0	0
Nc1ccc(N2CCN(C(=O)c3cccs3)CC2)cc1	0	0	33.1	0	-	0	0
COc1cc(CNCc2ccccc2)cc(Cl)c1OC	0	0	0	0	0	0	-
Cc1ccc(C(=O)NC(=S)/C=C2\N(C)c3ccccc3C2(C)C)cc1	0	0	40.3	0	0	0	0
C[C@@H]1CN([C@@H](C)CO)C(=O)c2cc(NC(=O)Nc3cccc4ccccc34)ccc2O[C@H]1CN(C)S(=O)(=O)c1cn(C)cn1	-	-	-	-	0	-	-
Cc1cc2ccccc2n1CCNC(=O)C1CC1	0	0	32.5	0	0	0	0
Cc1c(NC(=S)/C=C2\N(C)c3ccccc3C2(C)C)c(=O)n(-c2ccccc2)n1C	0	0	32.8	0	-	0	0
CNc1c(C(=O)O)ccc2c1C(=O)c1ccccc1C2=O	0	0	34.3	0	0	0	0
Nc1ccc(NC(=O)c2ccccc2)c2c1C(=O)c1ccccc1C2=O	0	0	38.3	0	-	0	0
COc1ccccc1NC(=O)CCN1C(=O)/C(=C\c2cc(OC)c(OC)c(OC)c2)SC1=S	0	0	35.5	0	0	0	0
O=c1[nH]cnc2sc(-c3ccccc3)cc12	0	0	33.8	0	-	0	0
CNc1ccccc1C(C)(C)c1cc(-c2cccc(Br)c2)no1	0	0	62.0	0	43.3	0	53.9
CCOC(=O)c1ccccc1N1C(=O)CSC1=S	0	0	30.1	0	0	0	0
SMILES	VLA-4 inh	DAGLB inhibitor	MT1-MMP act inh	Granule exo inh	FGF22 binding	ABCB6 inh MLPCN	MT1-MMP act val
CCOc1cc2c(cc1OCC)C(c1ccc(F)cc1)NCC2 (centres undefined)	0	0	0	0	0	0	-
Nc1ccc(N2CCN(C(=O)c3ccco3)CC2)cc1	0	0	43.2	0	-	0	0
Cc1cc2ccccc2n1CCNC(=O)C1CCCCC1	0	0	38.2	0	0	0	0
Cc1ccc(-c2cnc3c(c2)C(=O)N([C@H](C)CO)C[C@@H](C)[C@@H](CN(C)S(C)(=O)=O)O3)cc1	-	-	-	-	0	-	-
C[C@H]1CN([C@@H](C)CO)C(=O)Cc2cc(NC(=O)Nc3ccc4c(c3)OCO4)ccc2O[C@@H]1CN(C)C(=O)Nc1ccc(C(F)(F)F)cc1	-	-	-	-	0	-	-
CO[C@@H]1CN(C)C(=O)c2cc(NC(=O)C3CCCCC3)ccc2OC[C@@H](C)N(Cc2nccs2)C[C@@H]1C	-	-	-	-	0	-	-
CC(C)(C)c1ccc(OCCNC(=O)c2ncn[nH]2)cc1	0	0	36.2	0	-	0	0
COc1ccc(/C=N/NC(=O)c2cccnc2)cc1COc1ccc(NC(C)=O)cc1	0	0	0	0	0	0	-
CC(=O)N1[C@H](CO)[C@@H](c2ccccc2)C12CN(C(=O)c1cnccn1)C2	-	-	-	-	0	-	-
COc1ccc(NC(=O)N(C)C[C@@H]2Oc3c(NS(=O)(=O)c4ccc(F)cc4)cccc3C(=O)N([C@H](C)CO)C[C@H]2C)cc1	-	-	-	-	0	-	-
C[C@@H]1CCCCO[C@H](CN(C)Cc2ccccc2)[C@H](C)CN([C@H](C)CO)C(=O)c2cc(NC(=O)Cc3ccccc3)ccc2O1	-	-	-	-	0	-	-
CCSc1nc(=S)n(Cc2ccccc2)c(C)c1C(C)=O	0	0	35.2	0	0	0	0
CCn1c(=N)n(CC(=O)c2ccc(Br)s2)c2ccccc21	0	0	0	0	0	0	-
Cc1ccc(NC(=S)NCc2ccc3c(c2)cc(C)n3C)c(C)c1	0	0	32.8	0	0	0	0
COCC(=O)N1CC2(CN(Cc3ccccc3)C2)c2c([nH]c3cc(OC)ccc23)[C@H]1CO	-	-	-	-	0	-	-
CC(C)NC(=O)Nc1ccc2c(c1)C(=O)N([C@H](C)CO)C[C@@H](C)[C@H](CN(C)Cc1ccc(C(=O)O)cc1)OCCCC[C@H](C)O2	-	-	-	-	0	-	-
CN(CCCS(=O)(=O)[O-])c1ccc(/C=C/c2ccc3ccccc3[n+]2C)cc1	0	0	39.7	0	0	0	0
COc1ccc(NC(=O)COc2ccc(/C=N/NC(=O)c3cccnc3)cc2OC)cc1	0	0	0	0	0	0	-
CN1/C(=C\C(=O)c2cncc(Br)c2)C(C)(C)c2ccccc21	0	0	31.5	0	-	0	0
CC(=O)Oc1ccc2oc(/C=C/N(C)C)c([N+](=O)[O-])c2c1	0	0	44.9	0	-	0	0
CCS(=O)(=O)Nc1ccc2c(c1)C(=O)N(C)C[C@@H](OC)[C@@H](C)CN(CCC(F)(F)F)[C@@H](C)CO2	-	-	-	-	0	-	-
C#CCOCCOCCOCCNc1nc(N2CCN(C(=O)CCCCCCCCCCNC(=O)[C@H](CO)n3cc(CCCSC)nn3)CC2)nc(N2CCN(C(=O)CCCCCCCCCCNC(=O)[C@H](CCCCN)n3cc(C[C@@H](C)CC)nn3)CC2)n1	0	-	-	-	-	-	-
CC(C)N(C[C@H]1[C@H](c2ccccc2)[C@H](CO)N1S(C)(=O)=O)C(=O)CN(C)C	-	-	-	-	0	-	-
CN1/C(=C\C=N\NC(=O)c2ccc(O)cc2)C(C)(C)c2ccccc21	0	0	59.2	0	-	0	0
O=C(O)CCN1C(=O)c2ccc(NC(=O)c3cccs3)cc2C1=O	0	0	0	0	-	0	-
C=CCN1C(=O)[C@]2(O[C@H](CCn3cc([C@H](O)c4ccccc4)nn3)[C@@H]([Si](C)(C)c3ccc(OC)cc3)[C@@H]2C)c2cc(N3CCC3=O)ccc21	-	-	-	-	0	-	-
C[C@@H]1CN([C@@H](C)CO)C(=O)c2cc(NC(=O)Nc3cccc4ccccc34)ccc2O[C@@H]1CN(C)S(C)(=O)=O	-	-	-	-	0	-	-
COc1ccc(C(=O)NCc2ccc3c(c2)cc(C)n3C)cc1	0	0	31.4	0	0	0	0
